Experimental data of several laboratories.
Lines come from different studies, so protocols differ.
Target: Serine/threonine-protein kinase TAO1 (TAOK1, Homo sapiens, UniProt Q7L7X3)
Residues used in one study (Q7L7X3 1-1001): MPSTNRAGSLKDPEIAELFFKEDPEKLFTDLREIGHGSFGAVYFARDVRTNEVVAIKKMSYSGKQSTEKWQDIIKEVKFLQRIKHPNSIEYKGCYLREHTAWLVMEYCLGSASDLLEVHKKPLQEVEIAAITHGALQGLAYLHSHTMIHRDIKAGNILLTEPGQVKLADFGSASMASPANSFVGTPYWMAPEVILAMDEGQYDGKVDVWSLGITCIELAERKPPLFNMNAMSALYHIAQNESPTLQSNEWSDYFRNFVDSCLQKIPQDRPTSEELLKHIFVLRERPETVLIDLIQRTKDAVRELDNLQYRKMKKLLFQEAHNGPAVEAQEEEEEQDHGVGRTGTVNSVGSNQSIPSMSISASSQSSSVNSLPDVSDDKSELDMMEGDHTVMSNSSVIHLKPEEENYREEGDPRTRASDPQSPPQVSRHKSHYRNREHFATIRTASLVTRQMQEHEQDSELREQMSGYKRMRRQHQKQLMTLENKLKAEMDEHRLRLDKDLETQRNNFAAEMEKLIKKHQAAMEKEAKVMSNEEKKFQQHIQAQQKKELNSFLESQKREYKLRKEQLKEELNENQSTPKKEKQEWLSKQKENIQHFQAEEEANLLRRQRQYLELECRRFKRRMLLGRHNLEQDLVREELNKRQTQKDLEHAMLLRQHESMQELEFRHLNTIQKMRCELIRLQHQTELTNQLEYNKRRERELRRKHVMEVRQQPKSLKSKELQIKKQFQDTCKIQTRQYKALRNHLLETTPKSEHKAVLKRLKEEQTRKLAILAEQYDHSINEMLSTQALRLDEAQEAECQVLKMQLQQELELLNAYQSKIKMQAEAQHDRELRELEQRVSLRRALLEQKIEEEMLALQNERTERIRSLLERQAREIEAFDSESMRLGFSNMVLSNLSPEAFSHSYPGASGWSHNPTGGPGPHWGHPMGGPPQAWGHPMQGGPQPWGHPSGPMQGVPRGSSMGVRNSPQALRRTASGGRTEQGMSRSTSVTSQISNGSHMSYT

SMILES	test	setting	measurement	value
Cc1sc(C(=O)NC2COC2)cc1-n1cc(NC(=O)Nc2c(F)cccc2Cl)cn1	enzyme activity, inhibitor	10 µM	remaining activity	108%
COc1cc(Cl)c(C(=O)N[C@@H](CN[C@H]2CC[C@@H](N)CC2)Cc2ccc(C#N)cc2)cc1-c1ccc(CN[C@H](C)c2ccc(C)cc2)o1	enzyme activity, inhibitor	1 µM	remaining activity	97%
COc1cc(Nc2cnc(C#N)c(O[C@H](C)CN(C)C)n2)ncc1-c1cnn(C)c1	enzyme activity, inhibitor, radiometric	1 µM	remaining activity	87%
Cc1ccc(C(=O)Nc2ccc(CN3CCN(C)CC3)c(C(F)(F)F)c2)cc1C#Cc1cnc2cccnn12	enzyme activity, inhibitor	23.5 nM	remaining activity	67%
Cn1c(=O)n(-c2ccc(C(C)(C)C#N)cc2)c2c3cc(-c4cnc5ccccc5c4)ccc3ncc21	enzyme activity, inhibitor	10 µM	remaining activity	81%
Cc1ccc(C(=O)NCc2ccsc2)cc1C#Cc1cn(C(C)C)c2ncnc(N)c12	enzyme activity, inhibitor	1 µM	activity vs control	48%
CN1CC(Oc2cnc(C#N)cc2-c2ccn3nc(NC(=O)C4CC4)cc3c2)C1	enzyme activity, inhibitor	1 µM	inhibition	-1%
C[C@H](c1ccnc(Nc2nc3ccc(-c4cc(N(C)C)ncn4)cc3[nH]2)c1)N1CCN(C(=O)CC(F)(F)F)CC1	cell-free assay, competition with immobilised ligand	0.1 µM	remaining binding	100%
Clc1ccc(Nc2nnc(Cc3ccncc3)c3ccccc23)cc1	cell-free assay	0.5 µM	remaining signal	98.7%
CCN(CC)c1ccc(C2=NNC(=O)CC2C)cc1[N+](=O)[O-] (stereo not drawn)	enzyme activity, inhibitor	10 µM	remaining activity	115%
Cc1nc(C2CCN(C(=O)c3ccc(OC(F)(F)F)cc3N)CC2)c2ncc(N3CCN(C)CC3)cc2n1	cell-free assay, competition with immobilised ligand	1 µM	remaining binding	100%
Nc1nc(Nc2ccc(S(N)(=O)=O)cc2)sc1C(=O)c1ccccc1[N+](=O)[O-]	enzyme activity, inhibitor	0.1 µM	inhibition	60 to 66%
N#CCCc1ccc2c(c1)-c1[nH]c3ccc([N+](=O)[O-])cc3c1CC(=O)N2	cell-free assay	0.5 µM	remaining signal	73.1%
CN(C)C(=O)Cn1cc(-c2nc(C3(c4ccc(-c5cnc(N)nc5)cc4)CC3)no2)cn1	cell-free assay, competition with immobilised ligand	1 µM	remaining binding	86%
CCN(CC)CCNC(=O)c1c(C)[nH]c(/C=C2\C(=O)Nc3ccc(F)cc32)c1C	cell-free assay	0.5 µM	remaining signal	71.5%
CO[C@@H](C)c1c(Nc2ccc([C@H](N(C)C(=O)C3CCS(=O)(=O)CC3)C(F)(F)F)cc2)cnc2cc(Cl)nn12	cell-free assay, competition with immobilised ligand	1 µM	remaining binding	100%
O=C(Nc1cnn(-c2csc(C(=O)NC3COC3)c2)c1)Nc1ccccc1Cl	enzyme activity, inhibitor	5 µM	remaining activity	122%
CS(=O)(=O)c1cc(C2(NC(=O)c3cncc4c3cnn4-c3ccc(F)cc3)CC2)ccn1	cell-free assay, competition with immobilised ligand	1 µM	remaining binding	94%
Cc1cnc(NC2CCOCC2)nc1-n1cnc(C(=O)NC(CN)c2cc(F)cc(Cl)c2)c1 (stereo not drawn)	enzyme activity, inhibitor, radiometric	1 µM	remaining activity	67%
O=C(N1CCS(=O)(=O)CC1)N1C[C@H](c2ccc(OC(F)(F)F)cc2)C[C@H](c2nc(C3CC3)no2)C1	cell-free assay, competition with immobilised ligand	1 µM	remaining binding	100%
FC(F)(F)Oc1cccc(-c2cnc3ccc(-c4ccncc4)nn23)c1	enzyme activity, inhibitor, radiometric	5 µM	activity vs control	87%
